# The list is not random: actives were taken first. Their share in the collection is about 1.9%.
# Scp1 inh – blocks human Scp-1 phosphatase activity. Q9GZU7. Recombinant Scp1, phosphopeptide, malachite green phosphate absorbance. inhibition, % at 20 µM. hit rate 0.88% among 340,000. AID 493091;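 active = inhibition above about 50% at 20 µM, limit read from the data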
# Target sequence (Q9GZU7 76-261 limits assumed): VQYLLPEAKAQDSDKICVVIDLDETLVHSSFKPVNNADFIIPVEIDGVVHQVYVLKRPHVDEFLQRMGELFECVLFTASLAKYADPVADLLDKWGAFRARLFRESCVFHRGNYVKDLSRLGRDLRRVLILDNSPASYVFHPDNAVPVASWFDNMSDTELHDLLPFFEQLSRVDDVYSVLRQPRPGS
#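 Test system: SCP-1 catalytic domain; Buffer or medium: Acidic Tris acetate buffer with magnesium and detergent; Also added: Phosphorylated 17-residue peptide substrate; Compound: single 20 µM dose, 1% DMSO; Schedule: enzyme reaction 45 min at room temperature, colour 5 min, stabilisation 30 min; Signal: Phosphate-binding colour reagent, absorbance read at 630 nm.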
# FAS TE block – FAS thioesterase (human) inhibition | recombinant FAS-TE, OMFH fluorogenic substrate, fluorescence endpoint | inhibition, % at 15 µM | hit rate 0.67% among 360,000 | AID 602261;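 active = compounds whose normalised, plate-corrected inhibition of enzyme fluorescence in the single-dose primary screen is 50% or more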
# STEP inh – inhibitors of human striatal-enriched phosphatase STEP; recombinant STEP, OMFP fluorogenic substrate, fluorescence; inhibition, % at 20 µM; hit rate 0.25% among 360,000;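 active = inhibition at 20 µM, scaled per plate between control wells, above about 37%, limit read from the data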
#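 Measure: Control-normalized % inhibition with plate pattern correction | Test system: STEP phosphatase, cell-free reaction | Medium: pH 6.0 Bis-Tris with DTT and Tween 20 | Technique: Fluorescence, 480/540 nm | Times: Reaction 20 min, ambient temperature | Doses: Single compound dose of 20 µM, 1% DMSO final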
# SUMO1-SIM PPI – SUMO1-SIM interaction modulation; SUMO1 binding to a labelled peptide, TR-FRET, 1 h; inhibition, % at 20 µM; hit rate 0.33% among 360,000; P63165; in the data active = inhibition above about 37%
# Target sequence (P63165 whole entry, looked up): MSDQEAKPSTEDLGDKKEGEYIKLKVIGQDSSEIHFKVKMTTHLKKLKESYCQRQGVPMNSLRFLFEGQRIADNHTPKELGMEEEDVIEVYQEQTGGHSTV
# LMPTP block – blocks human LMPTP phosphatase. hit rate 0.22% among 360,000. recombinant LMPTP-A, OMFP fluorogenic substrate, fluorescence intensity. P24666. inhibition, % at 20 µM;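 active = compounds that cut the enzyme signal by at least half of the control window in the single-dose screen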
# Target sequence (P24666 whole entry, looked up): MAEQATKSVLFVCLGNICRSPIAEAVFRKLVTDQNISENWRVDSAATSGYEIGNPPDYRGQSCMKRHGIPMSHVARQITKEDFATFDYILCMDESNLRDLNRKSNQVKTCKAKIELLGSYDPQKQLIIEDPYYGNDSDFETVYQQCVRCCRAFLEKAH
#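 Assay system: LMPTP-A phosphatase enzyme | Input: 0.625 nM enzyme | Also added: Fluorogenic phosphatase substrate OMFP at 400 µM final | Compound dosing: One test concentration per compound, 20 µM, with 3% DMSO overall | Schedule: 50 min enzyme reaction at room temperature, protected from light | Signal: Fluorescence intensity | Benchmarks: no-enzyme and uninhibited controls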
# Scp1 confirm – confirmation of human Scp-1 phosphatase inhibitors; shares compounds with Scp1 inh; recombinant SCP-1 catalytic domain, phosphate release, malachite green absorbance; inhibition, % at 20 µM; hit rate 61% among 2,500; AID 540281
# Scp-1 MG ctr – counter-screen for Scp-1 inhibitors: colorimetric interference | shares compounds with Scp1 inh | Colorimetric interference counterscreen, malachite green absorbance 630 nm | apparent inhibition (interference), % at 20 µM | 2,500 tested, under 10 active | AID 540313;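 also: compounds added after enzyme reaction finished so only phosphate colour detection is probed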
# Scp1 DSF – binds human Scp-1, shifting its melting temperature. Recombinant SCP1, Sypro Orange thermal shift Tm. hit rate 25% among 1,500. AID 540329. shares compounds with Scp1 inh. thermal shift relative to vanadate control, % at 40 µM;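 active = substances whose mean melting-temperature shift, as a percentage of the reference inhibitor's shift, reaches about 5.3%, limit read from the data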
# Hits are given with their value; . = inactive; / = not tested or not shown.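 The calls were made as follows, unless noted: active = inhibition of at least 30% at 20 µM; inactive = the rest.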
SMILES,Scp1 inh,FAS TE block,STEP inh,SUMO1-SIM PPI,LMPTP block,Scp1 confirm,Scp-1 MG ctr,Scp1 DSF
Cc1ccc(C)c(NC(=O)C2CCCN2S(=O)(=O)c2ccc3c(c2)n(C)c(=O)c(=O)n3C)c1 (configuration not stated),.,.,.,.,.,.,.,/
COc1ccc(NC(=O)c2sc(=O)n(Cc3ccccc3C#N)c2C)cc1OC,/,.,.,.,.,/,/,/
CC12CCC(C/C1=N/O)C2(C)CBr (configuration not stated),.,.,.,.,.,/,/,/
CCCNC(=O)C[C@H]1CC[C@@H]2[C@H](COC[C@@H](O)CN2C(=O)c2ccccn2)O1,/,/,/,.,.,/,/,/
O=C(CN1C(=O)NC2(CCCCC2)C1=O)Nc1ccc(F)cc1,.,.,.,.,.,/,/,/
COc1cc(C(=O)N/C(=C\c2cn(S(=O)(=O)N(C)C)c3ccccc23)C(=O)N2CCCC2)cc(OC)c1OC,.,.,.,.,.,/,/,/
COc1cccc(C(=O)Nc2cccc(-c3ccc4nncn4n3)c2)c1OC,.,.,.,.,.,/,/,/
CC1(C(O)(C#CC[N+]2(C)CCCCC2)c2ccccc2)CCCC1 (configuration not stated),98,.,.,.,.,94,.,.
Cc1nn(-c2ccc(F)cc2)c(Cl)c1/C=N/NC(=O)c1cccc(S(=O)(=O)N2CCCC2)c1,50,.,.,.,.,35,.,.
Brc1ccc(-c2nn3c(-c4ccccn4)nnc3s2)o1,72,.,.,.,.,50,.,.
COc1cc(/C=N/NC(=O)c2nnn(-c3nonc3N)c2C)ccc1OCc1ccc(Cl)cc1,/,.,.,.,.,/,/,/
Cc1ccc(Cl)cc1N1CCN(C(=O)CSc2ccsc2[N+](=O)[O-])CC1,55,.,.,.,.,68,.,8.1
O=C(COc1ccc(-n2cnnn2)cc1)Nc1cccc(Cl)c1Cl,69,.,.,.,.,68,.,.
O=C(Nc1ccc2c(c1)OCO2)C1CCN(Cc2cnn(-c3ccccc3)c2-n2cccc2)CC1,.,.,.,.,.,/,/,/
CCOc1ccccc1N(CC)C(=O)c1cc2c(s1)-c1ccccc1S(=O)(=O)C2,/,.,.,.,.,/,/,/
Cc1ccc(CN2CCC(CNS(=O)(=O)c3ccc(-c4ccc(=O)[nH]n4)s3)CC2)cc1,.,.,.,.,.,/,/,/
CC(C)OCCCN(C)C1CCN(S(=O)(=O)c2ccc(-c3ccc(=O)[nH]n3)s2)CC1,51,.,.,.,.,.,.,/
O=C(NC1CCCCC1)C(C1CC1)n1c(=O)c(-c2cc3ccccc3[nH]2)nc2ccccc21 (configuration not stated),/,/,/,.,.,/,/,/
CCc1ccc(C(C(=O)NCc2ccc(F)cc2)N(C(=O)c2csnn2)C2CC2)cc1 (configuration not stated),.,.,.,.,.,/,/,/
N#CCC(=O)Nc1ccc(C(=O)OCC(=O)N2CCN(C(=O)c3ccco3)CC2)cc1,90,.,.,.,.,64,.,.
N#Cc1cccc(C=C(C(=O)c2ccccc2)c2ccccc2)c1,/,.,/,.,.,/,/,/
O=C(N/N=C/c1sc(=O)n(Cc2ccc(Br)cc2)c1Cl)c1ccco1,103,.,96,45,69,84,.,5.3
S=c1[nH]nc(-c2cc(-c3ccco3)[nH]n2)n1-c1ccccc1Cl,75,.,.,.,.,31,.,11
C=C(C)C(=O)Nc1cccc(C2=NOC3(C2)C[C@@H](C(N)=O)N(C(=O)/C=C/CC)C3)c1 (some centres not stated),69,.,.,64,.,57,.,.
COc1ccc(C(=O)N/N=C/c2ccc(OC)c(CN3CCCc4ccccc43)c2)cc1,56,.,.,.,.,.,.,/
SMILES,Scp1 inh,FAS TE block,STEP inh,SUMO1-SIM PPI,LMPTP block,Scp1 confirm,Scp-1 MG ctr,Scp1 DSF
Cc1ccc(C(=O)c2cc([N+](=O)[O-])ccc2N2CCOCC2)cc1,.,.,.,.,.,/,/,/
COC(=O)c1ccc(-c2c(-c3ccccc3)ncc3cc(F)ccc23)cc1,53,.,.,.,.,.,.,/
O=C(COC(=O)c1cc([N+](=O)[O-])ccc1N1CCOCC1)c1ccccc1Cl,.,.,.,.,.,/,/,/
CC1(C(=O)NS(=O)(=O)c2cccc(F)c2)CCN1C(=O)CC1CCCC1 (configuration not stated),/,.,.,.,.,/,/,/
N#Cc1ccsc1NC(=O)COC(=O)C1=NNC(=O)CC1,71,.,.,38,62,49,.,.
Cc1ccc(/C=N/NC(=O)CSc2nc3ccccc3c(=O)n2-c2ccccc2)s1,.,.,.,.,.,/,/,/
CN(C(=O)CCS(=O)(=O)c1ccc2c(c1)oc(=O)n2C)C1CCCCC1,.,.,.,.,.,/,/,/
CCn1c(=O)c([N+](=O)[O-])c(N2CCSCC2)c2ccccc21,.,.,.,.,.,/,/,/
CC1CCN(S(=O)(=O)c2ccc3c(c2)c(=O)c(C(=O)N2CCOCC2)cn3C)CC1,.,.,.,.,.,/,/,/
CC1C(=O)Nc2ccc(S(=O)(=O)NCc3ccc(Cl)cc3)cc2NC1=O (configuration not stated),.,.,.,.,.,.,.,/
COc1cc(/C=C2\C(=N)N3N=C(S(C)(=O)=O)SC3=NC2=O)ccc1OCCOc1ccccc1C,51,.,.,.,.,57,.,12
COc1ccc(C(=O)OCC[N+]2(C)CCOCC2)cc1,57,.,.,.,.,.,.,/
CN(C)S(=O)(=O)c1cccc(NC(=O)COC(=O)/C=C/c2ccc(Br)o2)c1,.,.,.,.,.,/,/,/
COC(=O)c1ccc2nc(-c3ccccc3)c(Cc3ccc(C)cc3)n2c1,/,.,/,.,.,/,/,/
COC(=O)CCCn1cc(CN(C)C2CN(Cc3cn(CCCC(=O)OC)nn3)S(=O)(=O)C2)nn1 (configuration not stated),/,.,/,.,.,/,/,/
Clc1ccc(-c2ccc(-c3nn4c(-c5ccco5)nnc4s3)o2)cc1,77,.,.,.,.,50,.,.
CCCCSc1nc2sc3c(c2c(=O)[nH]1)CC(C)(CC)OC3 (configuration not stated),.,.,.,.,.,/,/,/
COc1ccc(OC)c(NC(=O)CN(C)CC(=O)Nc2ccccc2Cl)c1,58,.,.,.,.,.,.,/
Cn1cc(Cl)c(C(=O)Nc2cccc(Cl)c2Cl)n1,72,.,.,.,.,76,.,.
CCOc1ncccc1C(=O)N(C)CC(=O)Nc1ccccc1SC,60,.,.,.,.,.,.,/
CC(C)c1ccc(C(=O)N2CCCC(c3cc(C(=O)Nc4ccc5c(c4)OCO5)no3)C2)cc1 (configuration not stated),/,.,.,.,.,/,/,/
Cc1nc2ccc([N+](=O)[O-])cc2c(=O)n1Cc1cccc(Br)c1,.,.,.,.,.,/,/,/
